WT yeast gro inh = growth inhibition of WT yeast, mitochondrial fusion screen; 190,000 tested, 2.1% active; AID 1362; inhibition, % at 10 µM; mitochondrial fusion phenotypic screen, WT strain; in the data active = inhibition above about 58%; tested in S. cerevisiae
MEKK3 PB1 HTS = raises or lowers MEK5 binding to the human MEKK3 PB1 domain; binding response (% of control), % at 10 µM; Q99759; 290,000 tested, 1.4% active; bead-based flow cytometry, Alexa488-MEK5 binding to MEKK3; actives lie on both sides; 0 = blocked by unlabeled MEK5, 100 = vehicle;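 active = binding response more than 3 SD above or below the average of its plate-row segment, actives on both sides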;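 also: Alexa488 bead fluorescence after subtracting the streptavidin-only scavenger bead signal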
MEKK2mut PB1 HTS = signal of MEK5 binding to mutant human MEKK2 PB1 domain. bead flow cytometry, Alexa488-MEK5 binding to MEKK2 mutant. percent response, % at 10 µM. 290,000 tested, 0.35% active; in the data active = percent response above about 24%, passing the limit was not always enough
ABCG2 block = inhibitors of human ABCG2 transporter, ABCB1 counter-screen; inhibition, % at 6.6 µM; 190,000 tested, 0.1% active; Q9UNQ0; IgMXP3 cells, JC-1 efflux, flow cytometry;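 active = inhibition above 80%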;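 also: 0% = DMSO and 100% = nicardipine control wells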
Target sequence (Q9UNQ0 whole entry, looked up): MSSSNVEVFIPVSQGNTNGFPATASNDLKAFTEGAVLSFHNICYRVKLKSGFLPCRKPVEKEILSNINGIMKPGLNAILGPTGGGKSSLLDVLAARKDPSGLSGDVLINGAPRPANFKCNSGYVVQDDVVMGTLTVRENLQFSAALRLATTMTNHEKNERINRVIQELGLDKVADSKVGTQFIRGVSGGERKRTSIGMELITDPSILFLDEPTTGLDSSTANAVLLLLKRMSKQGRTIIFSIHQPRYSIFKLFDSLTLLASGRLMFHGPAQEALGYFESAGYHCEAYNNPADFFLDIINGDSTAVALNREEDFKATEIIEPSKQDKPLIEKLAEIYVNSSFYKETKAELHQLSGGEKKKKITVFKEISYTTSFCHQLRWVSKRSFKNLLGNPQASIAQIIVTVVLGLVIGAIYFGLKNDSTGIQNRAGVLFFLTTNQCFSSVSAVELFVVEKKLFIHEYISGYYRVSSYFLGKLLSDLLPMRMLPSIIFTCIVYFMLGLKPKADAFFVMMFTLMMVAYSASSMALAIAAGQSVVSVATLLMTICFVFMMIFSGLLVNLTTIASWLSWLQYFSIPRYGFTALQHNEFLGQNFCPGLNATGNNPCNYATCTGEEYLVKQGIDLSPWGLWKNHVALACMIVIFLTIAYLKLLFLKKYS
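Incubation: cells with compound and JC-1, 10 min at 25 °C, rotating, no wash / Test system: IgMXP3 (ABCG2) plus far-red-tagged CCRF-Adr (ABCB1) cells / Compound dosing: one concentration, 6.6 µM final / Also added: JC-1 fluorescent substrate / Evaluation: efflux inhibition in percent versus controls / Detection: flow cytometry, 530 nm JC-1 signal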
ABCB1 block = blocks JC-1 efflux by human ABCB1 transporter | CCRF-Adr cells, flow cytometry | inhibition, % at 6.6 µM | 190,000 tested, 0.067% active | P08183 | AID 1326; in the data active = inhibition above about 40%;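 also: 0% = vehicle and 100% = reference inhibitor; higher value means more JC-1 retained so stronger ABCB1 efflux block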
MEKK2wt PB1 HTS = raises or lowers MEK5 binding to wildtype human MEKK2 PB1 domain; Q9Y2U5; binding response (% of control), % at 10 µM; bead flow cytometry, Alexa488-MEK5 binding to MEKK2 WT; actives lie on both sides; 290,000 tested, 1.1% active; in the data active = binding response below about 67% or above about 130%
ABCB1 confirm = confirmation of human ABCB1 transporter inhibitors, ABCG2 counter-screen; shares compounds with ABCG2 block; CCRF-Adr cells, JC-1 efflux, flow cytometry; inhibition, % at 6.6 µM; 270 tested, 7% active; AID 1451;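 active = inhibition of pump activity above 50%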;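 also: 0% = DMSO and 100% = nicardipine full pump inhibition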
ABCG2 confirm = confirmation of human ABCG2 transporter inhibitors, ABCB1 counter-screen; shares compounds with ABCG2 block; IgMXP3 cells, JC-1 efflux, flow cytometry; inhibition, % at 6.6 µM; 270 tested, 6% active; AID 1453;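 active = inhibition above 50%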;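 also: 0% = DMSO wells and 100% = nicardipine pump inhibitor wells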
IgMXP3 fluor = counter-screen for ABCG2 inhibitors: compound fluorescence in IgMXP3 cells; fluorescence at 6.6 µM; 270 tested, 30% active; shares compounds with ABCG2 block; compound autofluorescence 488/530 nm, flow; active compounds read high;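 active = fluorescence in ABCG2-expressing cells above the plate's control-well mean plus 3 SD, cut at about 15 in these data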;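 also: median cell fluorescence with compound minus that of DMSO-treated control cells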
CCRF autofluor = counter-screen for ABCB1 inhibitors: compound fluorescence in CCRF-Adr cells. 270 tested, 30% active. compound autofluorescence 488/530 nm, flow cytometry; active compounds read high. shares compounds with ABCG2 block. AID 1483. fluorescence at 6.6 µM;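 active = fluorescence beyond the plate control mean plus 3 SD, with a fluorescence-to-maximum score over 2, cut at about 25 in these data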
MEKK2wt confirm = raises or lowers MEK5 binding to wildtype human MEKK2, retest; binding response (% of control), % at 10 µM; shares compounds with MEKK3 PB1 HTS; bead flow cytometry, Alexa488-MEK5 binding to MEKK2 WT; actives lie on both sides; 5,900 tested, 2.4% active; AID 1892; in the data active = binding response below about 16% or above about 210%; inactive = in between
MEKK2mut confirm = signal of MEK5 binding to mutant human MEKK2, retest. shares compounds with MEKK3 PB1 HTS. bead flow cytometry, Alexa488-MEK5 binding to MEKK2 mutant. percent response, % at 10 µM. 5,900 tested, 2% active. AID 1893; in the data active = percent response mostly above about 71%, no sharp cut-off; inactive = mostly below about 38%;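 also: higher means compound restores mutant binding toward wildtype level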
MEKK3 confirm = MEKK3-MEK5 PB1 inhibition, single concentration confirmation | binding response (% of control), % at 10 µM | bead flow cytometry, Alexa488-MEK5 binding to MEKK3; active compounds read low | AID 1894 | shares compounds with MEKK3 PB1 HTS | 5,900 tested, 1.8% active;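 active = binding response below 72% of control, or above a set upper limit, though filed actives all read lower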;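 also: 100% = DMSO only wells and 0% = binding blocked by excess unlabeled MEK5; lower values mean stronger disruption of MEK5 binding to MEKK3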
Numbers without * were called inactive; / = no result given; [ ] = dose if it differs, or a comment. Only some compounds are listed: those with a hit (about 3.5% of all), similar ones and a draw of the others.

SMILES | WT yeast gro inh | MEKK3 PB1 HTS | MEKK2mut PB1 HTS | ABCG2 block | ABCB1 block | MEKK2wt PB1 HTS | MEKK2wt confirm | MEKK2mut confirm | MEKK3 confirm | others
Cc1nn(Cc2ccccc2)c(Cl)c1C(=O)OCC(=O)N1CCCC1 | -1.2 | 99.0 | -1.0 | 2.5 | 0.0 | 97.0 | / | / | /
CC(C)=CCC12CN3CCN(CC(C3)C1=O)C2 | 0.3 | 104.0 | 3.0 | 106.7* | 4.3 | 106.0 | / | / | / | ABCB1 confirm=-3.2;ABCG2 confirm=7.0;IgMXP3 fluor=2.81;CCRF autofluor=18.9
Cc1cccc(-n2c(C)nc3ccc(Cl)cc3c2=O)c1 | / | 101.0 | 5.0 | / | / | 101.0 | / | / | /
Cc1ccsc1-c1nc(CSCC(=O)N2CCC3(CC2)OCCO3)c(C)o1 | -10.3 | 123.0* | 6.0 | 15.7 | 0.5 | 115.0 | 104.0 | 3.0 | 102.0
CCOP(=O)(OCC)Oc1cc(C)c(N(C)C)c(C)c1 | / | 99.0 | 1.0 | / | / | 104.0 | / | / | /
O=C1NC(=O)C2(Cc3ccccc3N3CCCC32)C(=O)N1Cc1ccccc1 (stereo unspecified) | -1.7 | -2.0*[inhibitor] | -30.0 | 0.8 | 0.0 | -30.0*[inhibitor] | 100.0 | 0.0 | 102.0
CCCNC(=O)c1c(N)n(CC2CCCO2)c2nc3ccccc3nc12 (stereo unspecified) | 9.7 | 123.0* | 4.0 | 11.1 | 1.6 | 116.0 | 102.0 | 0.0 | 103.0
c1ccc(C(OCCN2CCNCC2)c2ccccc2)cc1 | / | 98.0 | 2.0 | 1.4 | 0.5 | 104.0 | / | / | /
CCOC(=O)c1c(C)n(Cc2ccccc2)c2ccc(OCC(O)CNC(C)(C)C)cc12 (stereo unspecified) | / | 107.0 | 21.0 | / | / | 150.0* | 150.0 | 36.0 | 106.0
Cn1c(CN2CCN(C(=O)COc3ccccc3)CC2)nc2cc([N+](=O)[O-])ccc21 | -4.7 | 152.0* | 0.0 | 37.8 | 1.7 | 106.0 | 98.0 | -2.0 | 102.0
CC(=O)N1CC(=O)Nc2ccc(C)cc2C1c1ccccc1 (stereo unspecified) | / | 109.0 | 9.0 | / | / | 107.0 | / | / | /
CCN1C(=O)C(=C/C=C/c2ccco2)C(=O)N(CC)C1=S | 16.9 | 86.0 | -3.0 | -1.5 | -0.4 | 59.0*[inhibitor] | 84.0 | -9.0 | 94.0
Cc1nn(Cc2ccccc2)c(C)c1C(=O)OCC(=O)Nc1cc(S(C)(=O)=O)ccc1Cl | 1.1 | 92.0 | -8.0 | 2.0 | -0.7 | 80.0 | / | / | /
C=CCN1C(=O)NC(=O)/C(=C/c2cc3c4c(c2)CCCN4CCC3)C1=O | 21.2 | 93.0 | 8.0 | -2.4 | 0.3 | 26.0*[inhibitor] | 89.0 | -15.0 | 98.0
O=C1NC(=O)[C@]2(Cc3ccccc3N3CCN(c4ccccc4)CC32)C(=O)N1Cc1ccccc1 (stereo partly specified) | 43.0 | 107.0 | 0.0 | 1.1 | 0.8 | 103.0 | / | / | /
